Screening results deposited in PubChem BioAssay by Sanford-Burnham Center for Chemical Genomics.
CCR6 antagonist – CCR6 (human) receptor antagonism. P51684. hit rate 0.49% among 340,000. inhibition, % at 20 µM. AID 493098. CHO-K1 CCR6 PathHunter beta-arrestin, luminescence, CCL20-stimulated;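 active = compounds whose inhibition of the agonist-driven luminescence signal at 20 µM reaches about 50%, limit read from the data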;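 note: cells stimulated with CCL20 at 14 nM final; plate controls were DMSO with CCL20 for no effect and DMSO without agonist for full effect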
EBI2 block – antagonists of human EBI2 receptor; hit rate 0.81% among 360,000; inhibition, % at 5 µM; EBI2 beta-arrestin recruitment, luminescence, 7a,25-OHC stimulated; in the data active = inhibition above about 38%;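 note: enzyme fragment complementation signal reports receptor beta-arrestin coupling in cells; 0% = agonist plus DMSO wells and 100% = wells without agonist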
APJ antag – blocks the human apelin receptor APJ. P35414. CHO-K1 APJ beta-arrestin complementation, luminescence. inhibition, % at 20 µM. hit rate 0.32% among 330,000. AID 2521;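 active = inhibition above about 40% at 20 µM, limit read from the data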;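 note: cells challenged with 10 nM apelin-13 agonist together with compound; plate controls were apelin-13 plus DMSO wells for no effect and DMSO wells lacking apelin-13 for full effect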
Target sequence (P35414 whole entry, looked up): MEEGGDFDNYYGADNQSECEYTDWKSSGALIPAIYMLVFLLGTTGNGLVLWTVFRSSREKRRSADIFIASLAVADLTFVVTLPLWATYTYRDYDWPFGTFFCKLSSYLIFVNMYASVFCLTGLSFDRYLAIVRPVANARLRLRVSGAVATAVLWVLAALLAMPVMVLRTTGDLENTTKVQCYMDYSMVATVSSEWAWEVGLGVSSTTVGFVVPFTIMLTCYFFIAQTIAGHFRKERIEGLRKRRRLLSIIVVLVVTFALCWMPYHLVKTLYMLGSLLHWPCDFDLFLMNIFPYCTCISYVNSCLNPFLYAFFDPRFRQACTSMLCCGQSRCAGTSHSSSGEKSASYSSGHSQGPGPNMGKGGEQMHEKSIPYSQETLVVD
CXCR6 inh – inhibitors of human CXCR6 receptor; inhibition, % at 20 µM; hit rate 0.36% among 360,000; O00574; CHO-K1 PathHunter CXCR6 beta-arrestin, luminescence; in the data active = inhibition above about 34%, passing the limit was not always enough;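 note: antagonist mode with CXCL16 agonist at 10 nM final; 0% = 10 nM CXCL16 with DMSO and 100% = unstimulated wells without agonist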
APJ ag – agonists of human APJ apelin receptor. AID 2520. CHO-K1 APJ PathHunter beta-arrestin, luminescence; 0% DMSO wells, 100% apelin. hit rate 0.11% among 330,000. activation, % at 20 µM. P35414;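 active = activation more than six SD over the plate average, tested at 20 µM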;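 note: 0% = DMSO alone and 100% = apelin-13 at 10 nM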
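system = engineered CHO-K1 APJ arrestin reporter cells | input = 1000 cells per well | timing = overnight seeding, 90 min compound at 25 °C, 1 h detection | measured by = enzyme-fragment complementation luminescence | read-out = beta-arrestin recruitment to APJ as agonist activity, luminescent signal | control set = negative DMSO alone, positive Apelin-13 at 10 nM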
EBI2 conf – confirmation of human EBI2 receptor antagonists | shares compounds with EBI2 block | EBI2 beta-arrestin luminescence, 7a,25-OHC antagonism | inhibition, % at 5 µM | hit rate 29% among 2,400;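 active = inhibition of at least 50%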
EBI2 agonist – counter-screen for EBI2 antagonists: EBI2 agonist activity; AID 652000; 2,400 tested, under 10 active; shares compounds with EBI2 block; activation, % at 5 µM; EBI2-expressing cells, agonist mode, luminescence, 60 min; 0% vehicle, 100% 7α,25-dihydroxycholesterol control;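 active = activation of at least 50%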
bGal cs – counter-screen for EBI2 antagonists: E. coli beta-galactosidase inhibition; shares compounds with EBI2 block; purified beta-galactosidase, luminescent Galacton Star, 15 min; inhibition, % at 5 µM; hit rate 1% among 2,400; AID 652176;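 active = replicate-average signal at least 3 plate SD below neutral wells, shown as high inhibition, flagging enzyme-inhibiting false positives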;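 note: 0% = DMSO wells with enzyme and 100% = wells lacking enzyme; higher means stronger loss of beta-gal luminescence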
* marks the source's active call; other numbers are inactive results; · = no result given. Most compounds without a hit are left out; they make up all but 1.5% or so of the library.

SMILES	CCR6 antagonist	EBI2 block	APJ antag	CXCR6 inh	APJ ag	EBI2 conf	EBI2 agonist	bGal cs
COc1ccc(C(=O)C2CCN(C(=S)NCCc3ccccc3)CC2)cc1	4	3	3	-4	1	·	·	·
COc1ccc(Cl)cc1NC(=O)C(C)OC(=O)C1=NNC(=O)CC1 (stereo not drawn)	11	-3	-5	2	-1	·	·	·
CC(C)COC(=O)C(C#N)c1nc2ccccc2nc1N1CCN(Cc2ccccc2)CC1 (stereo not drawn)	25	46*	4	16	5	33	0	7
OC[C@@H]1CN(Cc2cccc(C(F)(F)F)c2)C[C@H](n2cnc3c(NC4CC4)ncnc32)O1	·	65*	·	-4	·	62*	3	9
CN(CCOc1ccc(Cl)cc1)C(=O)C1CCN(C(=O)c2ccc(F)cc2)CC1	16	32	11	6	-9	·	·	·
CN=C(Nc1cc(C)nn1CCC#N)c1ccccc1F	10	1	-5	0	1	·	·	·
COc1ccc(/C=C2\SC(=Nc3ccccc3OC)NC2=O)cc1	10	1	10	9	-5	·	·	·
CC1C(=O)N2CCCc3cc(S(=O)(=O)Nc4ccccc4F)cc1c32 (stereo not drawn)	-3	2	6	7	-4	·	·	·
OCC[C@H]1C[C@H](O)[C@@H](O)[C@@]2(CCCCO2)O1	1	-11	3	-1	4	·	·	·
O=C(NCCc1ccccc1)C1CCN(S(=O)(=O)N2CCCCCC2)CC1	10	3	18	5	-3	·	·	·
CC1C=CCC2C(=O)N(c3ccc(Cl)cc3O)C(=O)C12 (stereo not drawn)	-12	-24	-6	-4	-2	·	·	·
Cc1ccc2c(CC(=O)NCC(C)(C)N3CCOCC3)coc2c1	2	-5	-15	4	0	·	·	·
CCC(C(=O)NCc1ccccc1)n1c(-c2ccc3c(c2)CCO3)nc2ccccc21 (stereo not drawn)	·	7	·	·	·	·	·	·
CCOc1ccc(NC(=S)Nc2ccc(OCc3ccccc3)cc2)cc1	14	58*	8	-4	5	36	0	-13
COCCOC(=O)c1c(NC(=O)CN(C)c2ccccc2)sc(C(N)=O)c1C	1	88*	-3	7	-3	54*	3	11
CC1(c2nnc(-c3ccc(Cl)cc3)o2)CC(c2ccncc2)=NO1 (stereo not drawn)	-1	-9	12	2	-1	·	·	·
Nc1nc(CSc2ccc(Cl)cc2)nc(N2CCCCC2)n1	0	44*	-31	-7	-7	6	2	3
O=C1CCCC2=C1C1(CCCCC1)N=C(Nc1nc3ccccc3o1)N2	-26	47*	16	2	4	40	-2	-21
O=C(CC(C(=O)O)P(=O)(c1ccccc1)c1ccccc1)c1ccc(Br)cc1 (stereo not drawn)	5	0	19	0	-1	·	·	·
COc1ccccc1-c1cc(NC=O)c2ncc(-c3cccc(C(=O)N(C)C)c3)n2c1	·	75*	·	-5	·	40	0	8
CCOc1ccc2nc(COC(=O)c3cccs3)c(C(C)=O)[n+]([O-])c2c1	13	14	5	0	2	·	·	·
COc1ccc(NC(=O)/C(C#N)=C/c2c(C)nn(-c3ccc(F)cc3)c2Cl)cc1Cl	19	60*	-18	6	3	43	1	5
COc1ccc(C2CC(c3cccs3)=NN2C(=O)CSc2nc(=O)n3ccc(C)cc3n2)cc1 (stereo not drawn)	6	3	16	11	2	·	·	·
CCOC(=O)c1cnc2ccc(OC)cc2c1Nc1ccc(N2CCN(C)CC2)cc1	17	41*	11	-8	-2	53*	2	0
CC(=O)N1CCOc2ccc(S(=O)(=O)N3CCC(C(=O)NCc4ccc(C)cc4)CC3)cc21	4	94*	-20	5	-2	85*	1	8
SMILES	CCR6 antagonist	EBI2 block	APJ antag	CXCR6 inh	APJ ag	EBI2 conf	EBI2 agonist	bGal cs
Cc1sc2ncnc(N3CCC(C(=O)NNC(=O)COc4ccc(Br)cc4)CC3)c2c1C	1	57*	8	-7	0	36	-1	-9
CC(C)NC(=O)Nc1ccc2c(c1)C(=O)N([C@H](C)CO)C[C@H](C)[C@@H](CN(C)C(=O)Nc1ccccc1)O2	3	7	1	-2	-2	·	·	·
CC(C)(C)c1ccc(C(=O)NCc2ccc(Cl)cc2)cc1	5	53*	-4	2	-1	34	1	6
O=C(c1ccco1)N1CCN(c2ncnc3c2[nH]c2ccc(Cl)cc23)CC1	·	·	-1	·	5	·	·	·
CCOC(=O)C1Sc2ccccc2NC1=O (stereo not drawn)	3	4	-4	-2	4	·	·	·
Cc1noc(C)c1NC(=O)Nc1cccc2c1O[C@H](CN(C)S(C)(=O)=O)[C@@H](C)CN([C@H](C)CO)C2=O	-2	-7	4	5	-2	·	·	·
CNC(=O)COc1ccc(Cl)c2cccnc12	-5	-10	9	-5	-1	·	·	·
Cc1c(C(=O)N2CCN(c3ccccn3)CC2)oc2ccccc12	4	36*	-7	11	-1	3	-2	-12
O=C(c1ccncc1)c1ccc(NS(=O)(=O)c2ccc(Br)s2)cc1	8	3	8	0	1	·	·	·
O=S(=O)(c1ccccc1)N1CCN(CC(O)COc2ccc3c(c2)CCC3)CC1 (stereo not drawn)	-2	83*	10	-1	1	69*	2	-4
CCCCC[C@@H](C)N1C[C@@H](COCc2ccccc2)Oc2cc(N3CC[C@@H](O)C3)ccc2S1(=O)=O	·	45*	·	11	·	21	-2	-11
O=C(c1cc(-c2ccc(Cl)cc2)n[nH]1)N1CCN(C(=O)c2ccco2)CC1	-5	42*	-6	-7	-3	29	2	9
Cc1ccc(NC(=O)c2ccc(OCc3c(C)noc3C)cc2)cc1C	5	53*	-5	-16	-3	29	0	-1
O=C(c1ccc(-n2cccc2)cc1)N1CCN(Cc2ccccc2)CC1	6	84*	6	-2	-1	73*	-1	-13
CC(C)(C)C1CCC(=O)N(CCOc2ccccc2)CC1 (stereo not drawn)	0	52*	6	-1	2	17	0	-15
COc1ccc2nc(SCC(=O)N3CC(=O)Nc4ccccc43)c(C#N)cc2c1	9	57*	-7	-2	2	35	-1	6
